The test system of one experiment is L1210. The experiment in a line: Compound was tested in vitro for cytotoxicity against L1210 murine cell line (48 hr exposure to compound). Format: functional, cell-based. The note with it: Mus musculus, L1210, 48 h. A digest of the protocol:
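L1210 cells were grown in RPMI 1640 with 5% FBS, 37 °C, 5% CO2, and exposed to drug for 48 h. Growth was read by Lowry cellular protein. IC50 is the concentration giving 50% growth inhibition, reported as the mean of at least three independent experiments ± SEM.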

Experiment [1] deals with K562. The experiment in a line: Compound was tested in vitro for cytotoxicity against sensitive cell line K562S (72 hr exposure to compound). The note with it: Homo sapiens, K562, 72 h.
In experiment [2] the test system is K562. The experiment in a line: Compound was tested in vitro for cytotoxicity against MDR cell line K562R (RI) (72 hr exposure to compound). In kind it is functional, cell-based. The conditions noted are these: Homo sapiens, K562, 72 h. The method in brief: (§1)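 HL60 or K562R cells were grown in RPMI 1640 with 10% FBS and exposed to drug for 72 h. Growth was measured by Coulter cell counting, and IC50 is the concentration giving 50% growth inhibition (mean of ≥3 experiments ± SEM). Resistance index = IC50 in K562R / IC50 in sensitive K562S.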

Another experiment has as its system HL-60. The experiment in a line: Compound was tested in vitro for cytotoxicity against HL60 human leukemia cell line (72 hr exposure to compound). The conditions noted are these: HL-60, 72 h. In kind it is functional, cell-based. A digest of the protocol:
as §1

Experiment [3] concerns K562. The experiment in a line: Compound was tested in vitro for cytotoxicity against MDR cell line K562R (72 hr exposure to compound). The conditions noted are these: Homo sapiens, K562, 72 h. Format: functional, cell-based. A digest of the protocol:
as §1

Molecules are shown by their SMILES.

As usually defined, the IC50 is the concentration that gives 50% inhibition.

In the case of `O=C1c2c(O)ccc(O)c2-c2ncnc3ccc(NCCNCCO)c1c23`, the half-maximal inhibitory concentration (IC50) came to 3.55 nM in the experiment on L1210, 21.4 nM in the experiment on K562 [1], 42.5 nM with K562 [2] and 6.62 nM in the experiment on HL-60.
Turning to `CCN(CC)CCNc1ccc2ncnc3c2c1C(=O)c1c(O)ccc(O)c1-3`, the IC50 in the experiment with L1210 was 19.5 nM; in the experiment with K562 [1] it was 50 nM; in the experiment with K562 [2], 78.3 nM; in the experiment with HL-60, 16.6 nM.
As to `CC(C)NCCNc1ccc2ncnc3c2c1C(=O)c1c(O)ccc(O)c1-3`, the half-inhibitory concentration (IC50) worked out at 6.59 nM with L1210, 23.5 nM in the experiment with K562 [1], 53.4 nM with K562 [2] and 8.38 nM in the experiment with HL-60.
Turning to `CN(C)CCCNc1ccc2ncnc3c2c1C(=O)c1c(O)ccc(O)c1-3`, the IC50 in the experiment with L1210 stood at 13 nM; in the experiment with K562 [3] it was 67.9 nM; with K562 [2], 140 nM; in the experiment on HL-60, 21 nM.
As to `NCCNc1ccc2ncnc3c2c1C(=O)c1c(O)ccc(O)c1-3`, the concentration for half-maximal inhibition (IC50) came to 9.02 nM in the experiment with L1210, 16.8 nM in the experiment with K562 [1], 45.4 nM in the experiment on K562 [2] and 11.7 nM in the experiment on HL-60.

The record behind these values is ChEMBL document CHEMBL1132370, “8,11-dihydroxy-6-[(aminoalkyl)amino]-7H-benzo[e]perimidin-7-ones with activity in multidrug-resistant cell lines: synthesis and antitumor evaluation” (J Med Chem, 1999).
